Where two headings read alike, the source gives them in different places. Starred links: 1 amine or outer side, 2 acyl side, 3 side chain; linkers in the order of their positions; H or OH if unused. Positions of bridges follow the written chain, without caps; N, C: chain ends. Non-standard residues stand in square brackets, D forms with d. Residues, ends and D or L forms follow the SMILES beside them. *: point of attachment. hTyr(3S-OH,4S-OH,3'-OSO3H) = N[C@H](C(=O)O)[C@H](O)[C@@H](O)c1ccc(O)c(OS(=O)(=O)O)c1; Orn(4R-OH,5R-OH) = O=C([C@H](C[C@@H](O)[C@@H](O)N[*:3])N[*:1])[*:2]; Pro(3S-OH,4S-Me) = C[C@H]1CN[C@H](C(=O)O)[C@H]1O; X1 = CCCCCOc1ccc(-c2cc(-c3ccc(C(=O)*)cc3)no2)cc1; Gln(3R-OH) = NC(=O)C[C@@H](O)[C@H](N)C(=O)O; Hyp = O=C(O)[C@@H]1C[C@@H](O)CN1
Key:
[1] = test system: Candida spp; details: ref 6-8; cited from earlier work
[2] = Safety: adverse events in infants on ECMO receiving micafungin; assay type: in vivo
[3] = phase III efficacy trial, used as target efficacy exposure; cited from earlier work
[4] = cited from earlier work
[5] = neonatal trial of 15 mg/kg/day; standard deviation 99; cited from earlier work
[6] = Open-label PK trial of IV micafungin in infants on ECMO; details: human, in vivo
[7] = Observed micafungin exposure; assay type: in vivo, infants; details: 4 mg/kg IV every 24h
Method in brief: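 Infants on ECMO, prophylactic arm, given IV test compound 4 mg/kg every 24h for up to 8 days. EDTA arterial plasma sampled around dose 4, from pre-infusion to 22-24h post-infusion, and assayed by HPLC-fluorescence (LLOQ 0.05 mg/L). AUC0-24 was computed from observed data by the linear-up log-down trapezoidal method and compared with the therapeutic target of 75-139 mg*h/L.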

[8] = ref 33; cited from earlier work
[9] = cited from earlier work; remark: listed apart in the source
[10] = cited from earlier work; remark: listed apart in the source
[11] = infants and children receiving micafungin; cited from earlier work
[12] = via hepatic transporter proteins; cited from earlier work

In the case of `CCCCCOc1ccc(-c2cc(-c3ccc(C(=O)N[C@H]4C[C@@H](O)[C@@H](O)NC(=O)[C@@H]5[C@@H](O)[C@@H](C)CN5C(=O)[C@H]([C@H](O)CC(N)=O)NC(=O)[C@H]([C@H](O)[C@@H](O)c5ccc(O)c(OS(=O)(=O)O)c5)NC(=O)[C@@H]5C[C@@H](O)CN5C(=O)[C@H]([C@@H](C)O)NC4=O)cc3)no2)cc1` [micafungin] (X1-[Orn(4R-OH,5R-OH)]T[Hyp][hTyr(3S-OH,4S-OH,3'-OSO3H)][Gln(3R-OH)][Pro(3S-OH,4S-Me)]; lactam 1-C), the “Activity against a broad spectrum of Candida spp” value [1] is given as “fungicidal”, the Biofilm penetration [1] is given as “can penetrate biofilms” and the “Deaths considered related to micafungin” value ([2]; 12 infants on ECMO, study period) is given as “None”. The Tolerability ([2]; cohort of infants supported by ECMO) was “well tolerated”, the “AUC0-24 range, exposure of adult participants who cleared their fungal infection” value [3] was 75 to 139 µg·h/mL and the “Time reconstituted micafungin is stable” value ([4]; reconstituted, room temperature, exposed to light) was “up to 24 hours”. The Light sensitivity ([4]; ref 16) was “light-sensitive”, the “Mean (standard deviation) exposure deemed safe” value [5] was 438 µg·h/mL and the Vd [6] was 0.64 L/kg. The clearance [6] was 0.683 mL/min/kg, the “Infants with a hemofilter achieving AUC0-24 within or above the therapeutic target range” value ([7]; after dose 1 and 4, Two/4 infants) was 50% and the “Infants within the therapeutic range after dose 4” value ([7]; prophylactic arm, 3/5 infants sampled around dose 4) was 60%. For the same molecule, the “Infants achieving the therapeutic exposure target (75-139 mg*h/L) after a single dose” value ([7]; prophylactic arm, 5/11 infants) was 45%, the logP [8] was −1.5 and the Protein bound ([9]; ref 14) was over 99%. For the same molecule, the Protein bound ([9]; ref 33) was over 99%, the “V reported in infants not on ECMO” value ([10]; ref 15, 25) was 0.34 to 0.54 L/kg and the “CL, previously reported values for infants not supported by ECMO” value ([10]; ref 19, 24-26) was 0.333 to 0.65 mL/min/kg. The “Hypokalemia, proportion of infants and children” value [11] was 2%, the “Liver toxicity, proportion of infants and children” value [11] was 3% and the “Excreted primarily unchanged into bile and feces” value [12] was 71%.

Source: publication PMC5071122 (The Pediatric infectious disease journal, 2016)
